≈ marks a conversion by molar mass, not a printed value. Calls of active or inactive are those of the source.
How the values were obtained:
[1] = tested on: Mycobacterium tuberculosis; assay: Antimycobacterial activity against Mycobacterium tuberculosis H37Rv ATCC 25618 after 6 days by resazurin-based assay; assay type: functional; details: H37Rv ATCC 25618, 144 h
[2] = Intrinsic clearance in mouse liver microsomes at 0.5 uM preincubated with NADPH and measured up to 30 mins by LC-MS/MS analysis; assay type: ADME, microsome
[3] = Intrinsic clearance in human liver microsomes at 0.5 uM preincubated with NADPH and measured up to 30 mins by LC-MS/MS analysis; assay type: ADME, microsome
[4] = Half life in C57BL/6 mouse at 3.6 mg/kg, iv by LC-MS/MS analysis; assay type: ADME, organism-based; details: in vivo
Method in brief: (§1)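 Female C57BL/6 mice (18−20 g), single intravenous dose in 5% DMSO/20% Encapsin. Tail-vein whole blood (25 μL) was taken from each mouse (n = 5) at 5, 15 and 30 min and 1, 2, 4 and 8 h postdose, and compound concentration was measured in peripheral whole blood.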

[5] = Volume of distribution at steady state in C57BL/6 mouse at 3.6 mg/kg, iv by LC-MS/MS analysis; assay type: ADME, organism-based; details: in vivo, read-out: Vdss; method in brief: as §1
[6] = Clearance in C57BL/6 mouse at 3.6 mg/kg, iv by LC-MS/MS analysis; assay type: ADME, organism-based; details: in vivo; method in brief: as §1
[7] = Cmax in C57BL/6 mouse at 18.7 mg/kg, po via gavage by LC-MS/MS analysis; assay type: ADME, organism-based; set-up: dose 18.7 mg/kg, route oral; details: in vivo
[8] = AUC in C57BL/6 mouse at 18.7 mg/kg, po via gavage by LC-MS/MS analysis; assay type: ADME, organism-based; details: in vivo
[9] = Oral bioavailability in C57BL/6 mouse at 18.7 mg/kg via gavage by LC-MS/MS analysis; assay type: ADME, organism-based; details: in vivo
HepG2 [10] = assay: Cytotoxicity against human HepG2 cells assessed as effect on membrane permeability after 48 hrs by TOTO-3 iodide-staining based cell health assay; assay type: ADME; details: HepG2, 48 h
HepG2 [11] = assay: Cytotoxicity against human HepG2 cells assessed as effect on mitochondrial membrane potential after 48 hrs by TMRM-staining based cell health assay; assay type: ADME; details: HepG2, 48 h
HepG2 [12] = assay: cells; assay type: ADME, cell-based; details: Homo sapiens, HepG2, 48 h
physchem = details: buffer, pH 7.4
[13] = tested on: Mycobacterium tuberculosis; assay: Antibacterial activity against Mycobacterium tuberculosis H37Rv infected in C57BL/6 mouse assessed as reduction in colony forming units administered orally once daily for 8 days starting following day after infection and measured at 24 hrs post last dose relative to untreated control; assay type: functional
Method in brief: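 Female C57BL/6 mice, 8−10 weeks old, infected intratracheally with 100 000 CFU of H37Rv. Oral dosing once daily for 8 days began 1 day post-infection. Lungs were harvested 24 h after the last dose, homogenised and plated on 7H11 with 10% OADC and 0.4% charcoal for 18 days at 37 °C. Log10 CFU was fitted to a sigmoidal dose-response curve, and ED99 was defined as a 2-log CFU drop versus untreated.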

[14] = Half life in C57BL/6 mouse at 4.5 mg/kg, iv by LC-MS/MS analysis; assay type: ADME, organism-based; details: in vivo
[15] = Volume of distribution at steady state in C57BL/6 mouse at 4.5 mg/kg, iv by LC-MS/MS analysis; assay type: ADME, organism-based; details: in vivo, read-out: Vdss
[16] = Clearance in C57BL/6 mouse at 4.5 mg/kg, iv by LC-MS/MS analysis; assay type: ADME, organism-based; details: in vivo
[17] = Cmax in C57BL/6 mouse at 45 mg/kg, po via gavage by LC-MS/MS analysis; assay type: ADME, organism-based; set-up: dose 45 mg/kg, route oral; details: in vivo
[18] = AUC in C57BL/6 mouse at 45 mg/kg, po via gavage by LC-MS/MS analysis; assay type: ADME, organism-based; details: in vivo
[19] = Oral bioavailability in C57BL/6 mouse at 45 mg/kg via gavage by LC-MS/MS analysis; assay type: ADME, organism-based; details: in vivo

| Structure (SMILES) | MIC90 [1] | CLH [2] | CLH [3] | IC50 (HepG2 [10]) | IC50 (HepG2 [11]) | IC50 (HepG2 [12]) | solubility kinetic at 1 h (physchem) | also measured |
| --- | --- | --- | --- | --- | --- | --- | --- | --- |
| c1ccc(Oc2ccc(CN3CCC4(CC3)OCCc3sccc34)cc2)cc1 | 0.05 µM (≈ 0.0196 µg/mL) | 28.8 mL/min/g | 12 mL/min/g | – | – | – | – | half-life [4]: 234 min; Vd [5]: 19.4 L/kg; clearance [6]: 67.7 mL/min/kg; Cmax [7]: 50 ng/mL; AUC [8]: 100 ng·h/mL; bioavailability [9]: 1.5% |
| FC(F)(F)Oc1ccc(Oc2ccc(CN3CCCCC3)cc2)cc1 | > 5 µM | – | – | 46.3 µM | 49.5 µM | 44.2 µM | 156 µM (≈ 54.8 µg/mL) | – |
| Cc1cccc(CN2CCC3(CC2)OCCc2sccc23)c1 | 0.63 µM (≈ 0.197 µg/mL) | > 30 mL/min/g | 5.2 mL/min/g | – | – | – | – | – |
| CC(C)(C)c1ccc(CN2CCC3(CC2)OCCCCO3)cc1 | 5 µM (≈ 1.59 µg/mL) | 27 mL/min/g | 4.1 mL/min/g | > 200 µM | 170 µM | 166 µM | 194 µM (≈ 61.6 µg/mL) | – |
| Cc1ccccc1CN1CCC2(CC1)OCCc1sccc12 | > 5 µM | – | – | – | – | – | – | – |
| NNC(=O)c1ccncc1 | – | – | – | – | – | – | – | Activity [13]: Active |
| COc1ccc2c(c1)CCOC21CCN(Cc2ccc3c(c2)OCCO3)CC1 | > 10 µM | – | – | – | – | – | – | – |
| FC(F)(F)Oc1ccc(Oc2ccc(CN3CCC4(CCNC4)CC3)cc2)cc1 | > 5 µM | – | – | 5.7 µM | 6.6 µM | 4.9 µM | 117 µM (≈ 47.6 µg/mL) | – |
| Cc1cc(CN2CCC3(CC2)OCCc2sccc23)c(C)n1-c1ccccc1 | 3 µM (≈ 1.18 µg/mL) | – | – | – | – | – | – | – |
| Cc1cc(CN2CCC3(CC2)OCCc2sccc23)c(C)n1-c1ccc(F)cc1 | 3 µM (≈ 1.23 µg/mL) | – | – | – | – | – | – | – |
| COc1ccc(-n2c(C)cc(CN3CCC4(CC3)OCCc3sccc34)c2C)cc1 | 3 µM (≈ 1.27 µg/mL) | – | – | – | – | – | – | – |
| Cc1cc(CN2CCC3(CC2)OCCc2sccc23)c(C)n1-c1ccccn1 | 14 µM (≈ 5.51 µg/mL) | – | – | – | – | – | – | – |
| O=C1OCCC12CCN(Cc1ccc(Oc3ccc(OC(F)(F)F)cc3)cc1)CC2 | > 5 µM | – | – | 75.9 µM | > 200 µM | 74.1 µM | 121 µM (≈ 51 µg/mL) | – |
| CC(C)(C)c1ccc(CN2CCC3(CCCOC3)CC2)cc1 | 0.63 µM (≈ 0.19 µg/mL) | 48 mL/min/g | 7.3 mL/min/g | > 200 µM | > 200 µM | > 200 µM | 363 µM (≈ 109 µg/mL) | – |
| c1ccc2oc(CN3CCC4(CC3)OCCc3ccsc34)cc2c1 | > 100 µM | – | – | – | – | – | – | – |
| FC(F)(F)Oc1ccc(Oc2ccc(CN3CCC4(CC3)OCCO4)cc2)cc1 | > 5 µM | – | – | 49.8 µM | 53.8 µM | 46.9 µM | 52 µM (≈ 21.3 µg/mL) | – |
| Cc1ccc(CN2CCC3(CC2)OCCc2sccc23)[nH]1 | > 5 µM | 28.7 mL/min/g | 4.1 mL/min/g | – | – | – | – | – |
| Brc1ccc(Nc2ccc(CN3CCC4(CC3)OCCc3sccc34)cc2)cc1 | 0.2 µM (≈ 0.0939 µg/mL) | 0.9 mL/min/g | 1.5 mL/min/g | – | – | – | – | half-life [14]: 438 min; Vd [15]: 12 L/kg; clearance [16]: 19.8 mL/min/kg; Cmax [17]: 1020 ng/mL; AUC [18]: 17900 ng·h/mL; bioavailability [19]: 84.6% |
| CN1C(=O)C=CCC12CCN(Cc1ccc(Oc3ccc(OC(F)(F)F)cc3)cc1)CC2 | > 5 µM | – | – | 29.2 µM | 36.3 µM | 39.4 µM | 87 µM (≈ 38.8 µg/mL) | – |
| CC(c1ccc(C(F)(F)F)cc1)N1CCC2(CC1)OCCc1sccc12 (stereo not drawn) | 0.63 µM (≈ 0.24 µg/mL) | 18.1 mL/min/g | 4.6 mL/min/g | – | – | – | – | – |
| c1ccc2c(CN3CCC4(CC3)OCCc3sccc34)c[nH]c2c1 | 0.94 µM (≈ 0.318 µg/mL) | 7 mL/min/g | 3.1 mL/min/g | – | – | – | – | – |
| c1cc2c(s1)CCOC21CCN(Cc2ccc3c(c2)CCCC3)CC1 | 0.02 µM (≈ 0.00707 µg/mL) | > 30 mL/min/g | 22.6 mL/min/g | – | – | – | – | – |
| c1ccc2c3c([nH]c2c1)C1(CCN(Cc2ccc4c(c2)OCCO4)CC1)OCC3 | 93 µM (≈ 36.3 µg/mL) | – | – | – | – | – | – | – |
| FC(F)(F)Oc1ccc(Oc2ccc(CN3CCC4(CC3)OCCCO4)cc2)cc1 | 0.65 µM (≈ 0.275 µg/mL) | < 0.5 mL/min/g | < 0.5 mL/min/g | 25.7 µM | 28.8 µM | 26.3 µM | 53 µM (≈ 22.4 µg/mL) | – |

Reference: ChEMBL document CHEMBL4257587 (J Med Chem, 2018)
